Measured values published in ChEMBL document CHEMBL3525958 (Drug Metab Dispos, 2013).
One block for each compound: values may come before it.

Key:
[1] = Oral bioavailability in rat; format: ADME, organism-based; conditions: in vivo
[2] = Oral bioavailability in human; format: ADME, organism-based; conditions: in vivo
[3] = Ratio of Cmax in milk to plasma in lactating rat; format: ADME; conditions: female
[4] = Oral bioavailability in dog; format: ADME, organism-based, Canis lupus familiaris; conditions: in vivo
[5] = Ratio of drug level in brain to blood in po dosed rat; format: ADME, organism-based
[6] = Ratio of AUC in milk to plasma in lactating rat; format: ADME; conditions: female, read-out: Ratio AUC
[7] = Activity at human P-glycoprotein expressed in pig LLC-PK1 cells at 10 uM after 120 mins by liquid scintillation counting; format: ADME, cell-based; conditions: llc-pk1, 2 h
[8] = Activity at human P-glycoprotein expressed in pig LLC-PK1 cells assessed as rate of transport at 10 uM after 120 mins by liquid scintillation counting; format: ADME, cell-based; conditions: llc-pk1, 2 h
How it was run: (§1)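 Human P-gp-cDNA LLC-PK1 cells and vector-only (mock) cells were cultured on collagen-coated inserts for 7 days. […] Facilitated rate v = IA/(filter area × time), where IA is the net P-gp-dependent pmol transported.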

[9] = Activity at human P-glycoprotein expressed in pig LLC-PK1 cells at 10 uM after 60 mins by liquid scintillation counting; format: ADME, cell-based; conditions: llc-pk1, 1 h
[10] = Activity at human P-glycoprotein expressed in pig LLC-PK1 cells assessed as rate of transport at 10 uM after 90 mins by liquid scintillation counting; format: ADME, cell-based; how it was run: as §1
[11] = Activity at human P-glycoprotein expressed in pig LLC-PK1 cells at 5 uM after 90 mins by liquid scintillation counting; format: ADME, cell-based
[12] = Activity at human P-glycoprotein expressed in pig LLC-PK1 cells assessed as rate of transport at 25 uM after 90 mins by liquid scintillation counting; format: ADME, cell-based; how it was run: as §1
[13] = Activity at human P-glycoprotein expressed in pig LLC-PK1 cells assessed as rate of transport at 10 uM after 60 mins by liquid scintillation counting; format: ADME, cell-based; conditions: llc-pk1, 1 h; how it was run: as §1
[14] = Activity at human P-glycoprotein expressed in pig LLC-PK1 cells at 25 uM after 90 mins by liquid scintillation counting; format: ADME, cell-based
[15] = Activity at human P-glycoprotein expressed in pig LLC-PK1 cells at 50 uM after 90 mins by liquid scintillation counting; format: ADME, cell-based
[16] = Activity at human P-glycoprotein expressed in pig LLC-PK1 cells at 100 uM after 90 mins by liquid scintillation counting; format: ADME, cell-based
[17] = Activity at human P-glycoprotein expressed in pig LLC-PK1 cells assessed as rate of transport at 100 uM after 90 mins by liquid scintillation counting; format: ADME, cell-based; how it was run: as §1
[18] = Activity at human P-glycoprotein expressed in pig LLC-PK1 cells at 10 uM after 90 mins by liquid scintillation counting; format: ADME, cell-based
[19] = Activity at human P-glycoprotein expressed in pig LLC-PK1 cells assessed as rate of transport at 50 uM after 90 mins by liquid scintillation counting; format: ADME, cell-based; how it was run: as §1
[20] = Activity at human P-glycoprotein expressed in pig LLC-PK1 cells at […] after 90 mins by liquid scintillation counting; format: ADME, cell-based
[21] = Activity at human P-glycoprotein expressed in pig LLC-PK1 cells assessed as rate of transport at […] after 90 mins by liquid scintillation counting; format: ADME, cell-based
[22] = Activity at human P-glycoprotein expressed in pig LLC-PK1 cells assessed as rate of transport at 5 uM after 90 mins by liquid scintillation counting; format: ADME, cell-based; how it was run: as §1
BCRP [23] = assay: in vitro; conditions: human, Caco-2, with Ko134 11 uM
BCRP [24] = assay: Efflux ratio of apparent permeability from basolateral to apical side over apical to basolateral side in MDCK2 cells expressing human BCRP at 5 uM by liquid scintillation counting; format: ADME, cell-based, Canis lupus familiaris, MDCK-II; conditions: dog
How it was run: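 MDCKII cells, mock or carrying human BCRP cDNA, were cultured 4 days on transwell inserts, with 10 mM sodium butyrate added 24 h before assay. Cells were pre-incubated 10 min in modified Krebs-Henseleit buffer with 5 mM glucose at 37°C. […] Samples were scintillation counted, and efflux ratio = PcB-A/PcA-B.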

P-glycoprotein (human) = assay: Efflux ratio of apparent permeability from basolateral to apical side over apical to basolateral side in pig LLC-PK1 cells expressing human P-glycoprotein at 5 uM by liquid scintillation counting; format: ADME, cell-based, Sus scrofa
P-gp [25] = assay: Apparent permeability in human Caco2 cells assessed as 50 uM P-gp inhibitor cyclosporin A-mediated inhibition of digoxin efflux at 5 uM by liquid scintillation counting; format: ADME, cell-based; conditions: Caco-2 cells, with cyclosporin A 50 uM
How it was run: (§2)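 Caco-2 monolayers (passages 17–40, 13–22 days post-seeding) were used. Bidirectional transport ran for 2 h at 37°C, shaken at 50 rpm, in HBSS/10 mM HEPES pH 7.4. […] Inhibitors were present in both chambers: ketoconazole or cyclosporin A (20 or 50 µM), Ko134 (1 or 11 µM), or probenecid with the 20 µM runs. Results are % inhibition of efflux ratio.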

[26] = Apparent permeability from apical to basolateral side of human Caco2 cells at 5 uM by liquid scintillation counting; conditions: Caco-2
[27] = Apparent permeability from basolateral to apical side of human Caco2 cells at 5 uM by liquid scintillation counting; conditions: Caco-2
P-gp [28] = assay: Apparent permeability in human Caco2 cells assessed as 50 uM P-gp inhibitor ketoconazole-mediated inhibition of digoxin efflux at 5 uM by liquid scintillation counting; format: ADME, cell-based; conditions: Caco-2 cells, with ketoconazole 50 uM; how it was run: as §2
BCRP [29] = assay: Permeability in human Caco2 cells assessed as 11 uM BCRP inhibitor Ko134-mediated inhibition of digoxin at 5 uM by liquid scintillation counting; format: ADME, cell-based; conditions: Caco-2, with Ko134 11 uM; how it was run: as §2

Compound: O=C1CN(/N=C/c2ccc([N+](=O)[O-])o2)C(=O)N1 [NITROFURANTOIN]
inhibition at 5 µM (BCRP [23]): 78%

Compound: COc1cc2nc(N3CCN(C(=O)c4ccco4)CC3)nc(N)c2cc1OC [PRAZOSIN]
efflux ratio at 5 µM (BCRP [24]): 10

Compound: C[C@H]1O[C@@H](O[C@H]2[C@@H](O)C[C@H](O[C@H]3[C@@H](O)C[C@H](O[C@H]4CC[C@@]5(C)[C@H](CC[C@@H]6[C@@H]5C[C@@H](O)[C@]5(C)[C@@H](C7=CC(=O)OC7)CC[C@]65O)C4)O[C@@H]3C)O[C@@H]2C)C[C@H](O)[C@@H]1O [DIGOXIN]
efflux ratio at 5 µM (P-glycoprotein (human)): > 7
inhibition at 5 µM (P-gp [25]): 98%
Papp A→B at 5 µM [26]: 2.3 ×10⁻⁶ cm/s
Papp B→A at 5 µM [27]: 20.5 ×10⁻⁶ cm/s
inhibition at 5 µM (P-gp [28]): 100%
inhibition at 5 µM (BCRP [29]): 50%

Second part, the compound after the results:

bioavailability [1]: 30%
bioavailability [2]: 50%
Kp [3]: 8
bioavailability [4]: 70%
Kp [5]: < 0.1
Kp [6]: 30
Compound: COc1ccc(-n2nc(C(N)=O)c3c2C(=O)N(c2ccc(N4CCCCC4=O)cc2)CC3)cc1 [APIXABAN]

Intrinsic activity [7]: 294 pmol
Drug transport [8]: 474 pmol/cm2/hr
Intrinsic activity [9]: 146 pmol
Drug transport [10]: 360 pmol/cm2/hr
Intrinsic activity [11]: 64 pmol
Drug transport [12]: 1179 pmol/cm2/hr
Drug transport [13]: 471 pmol/cm2/hr
Intrinsic activity [14]: 548 pmol
Intrinsic activity [15]: 1485 pmol
Intrinsic activity [16]: 2772 pmol
Drug transport [17]: 5962 pmol/cm2/hr
Intrinsic activity [18]: 167 pmol
Drug transport [19]: 3194 pmol/cm2/hr
Intrinsic activity [20]: 33 pmol
Drug transport [21]: 71 pmol/cm2/hr
Drug transport [22]: 139 pmol/cm2/hr
Compound: COc1ccc(-n2nc(C(N)=O)c3c2C(=O)N(c2ccc(N4CCCC[14C]4=O)cc2)CC3)cc1
